Assay results from PubChem BioAssay AID463079 (The Scripps Research Institute Molecular Screening Center, 2010).
Screen size: about 330,000 compounds; about 2,000 (0.61%) were called active. This excerpt belongs to a sample that is enriched for actives. A number with no mark means an inactive call.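 Rule for the calls: active = inhibition above that plate's mean sample inhibition plus 3 SD (cut at about 26% in these data); inactive = the rest.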

Assay: ATP-evoked calcium signal inhibitors, parental CHO, primary screen, counter-screen for OX1R antagonist project, cell-based, fluorescence, Fluo-8 calcium dye (AID 463079);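 note: 0% = ATP-challenged DMSO wells and 100% = DMSO wells without ATP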
Details: parental CHO-K1, ATP-induced calcium, Fluo-8 fluorescence; at 5.6 µM; stronger effect = higher value
In short: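 Measured by: calcium-sensitive Fluo-8 fluorescence / Test system: CHO parental line / Controls: ATP-challenged DMSO wells low, unchallenged DMSO wells high / Measure: % inhibition / Compound: single nominal dose of 5.6 µM per compound / Replicates: single well per compound, no replicates / Reagent: ATP as calcium-mobilizing challenge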

Structure (SMILES) | inhibition
O=S(N1CCCCCC1)C12CC3CC(CC(C3)C1)C2 (stereo unspecified) | -6.89%
COc1ccc(-n2c(C)cc(C(=O)COC(=O)c3cc(OC)c(OC)cc3NC(=O)c3cccs3)c2C)cc1 | -15.5%
CCN(CC)C(=O)[C@H]1C[C@H](CC(=O)NCC23CC4CC(CC(C4)C2)C3)C(=O)N2CCc3c([nH]c4cc(CCC(=O)N(C)C)ccc34)[C@]12C | -25.6%
CCOC(=O)CC1C(=O)NCCN1c1nc2c(C)cccn2c(=O)c1/C=C1\SC(=S)N(C(C)CC)C1=O (stereo unspecified) | 54.2% (active)
Cc1ccc(CN(Cc2cccnc2)C(=S)Nc2cc(Cl)ccc2C)cc1 | 64.7% (active)
CCc1cccc(NC(=S)N(CCN(C)C)C2CCN(C(C)C)CC2)c1 | 1.41%
O=C(NCCc1ccc(C(F)(F)F)cc1)c1ccc2c(c1)OCO2 | 40.1% (active)
CCCOC(=O)c1[nH]c2c(c1C)C(=O)CC(c1cc(OC)c(OC)c(OC)c1)C2 (stereo unspecified) | 33.7% (active)
CC#CC[N+](C)(C)CCCCCC | -6.39%
Cc1cccc(NC(=S)NCCc2ccc(F)cc2)c1C | -8.34%
CCSc1nc(=S)n(CC)c(C)c1C(C)=O | -1.19%
CCOCc1nnc(NC(=O)CCS(=O)(=O)Cc2ccccc2)s1 | 3.73%
CC1(C)Oc2ccc(C(=O)N3CCOCC3)cc2N(CC(=O)Nc2ccccc2)C1=O | -10.5%
Cc1ccc([C@@H]2CC=C(C(=O)O)[C@H](c3cccc(Cl)c3)N2S(=O)(=O)c2ccc(C)cc2)cc1 | -14.4%
Cc1ccc(S(=O)(=O)Nc2ccc3ncccc3c2)cc1 | 37.3% (active)
COc1ccc(NC(=O)CC2C(=O)OCC3CCCCN32)cc1Cl (stereo unspecified) | -17.2%
COc1ccc(C(=O)NC2CC(C)(C)Cc3c2cnn3-c2ccccc2C)o1 (stereo unspecified) | -22.6%
CCCC(C)C(=O)OCC(=O)Nc1c(Br)cc(C)cc1Br (stereo unspecified) | -8.47%
Cc1ccc(NC(=O)CSc2cccc3cccnc23)c(C)c1 | 0.17%
Cc1cc(N2C(=O)C(O)=C(C(=O)c3ccc(C)o3)C2c2ccc(OCc3ccccc3)cc2)no1 (stereo unspecified) | -17.5%
Cc1ccc(NC(=O)c2sccc2C)cc1[N+](=O)[O-] | -13%
CN(C(=O)CC1C(=O)NCCN1Cc1ccc(F)cc1Cl)C1CCCCC1 (stereo unspecified) | -17.1%
CCCc1ccc(-c2c(C)sc(NC(=O)c3ccnn3C)c2C#N)cc1 | 37% (active)

Structure (SMILES) | inhibition
CC(=O)c1c(C)[nH]c(C(=O)OCC(=O)Nc2sc3c(c2C#N)CCCC3)c1C | 33.6% (active)
COc1cccc(CC(=O)OCC(=O)NCc2ccc3c(c2)OCO3)c1 | -4.2%
CC[C@]1(C(=O)OC)[C@H]2C(=O)N(Cc3ccccc3)C(=O)[C@H]2[C@H]2CN=C(SCc3ccc(Cl)cc3)N21 | -19.6%
O=C(O)CSc1c2c(nc3cc(C(=O)Nc4cccc(C(F)(F)F)c4)ccc13)CCCC2 | -7.81%
COc1cc(C2OC(c3cc(OC)c(OC)c(OC)c3)C(C)C2C)cc(OC)c1OC (stereo unspecified) | -16.8%
CC(=O)Nc1ccc(S(=O)(=O)Oc2ccc(/C=N/N=C3/NC(=O)C(CC(=O)O)S3)cc2)cc1 (stereo unspecified) | -3.01%
CSc1nsc(NC(=O)Nc2ccccc2)n1 | 18.8%
COc1cc(OC)cc(C(=O)N[C@H](C(=O)OCC(=O)NC(C)c2ccccc2)C(C)C)c1 (stereo partly specified) | 41.6% (active)
CC(=O)NC(CC(=O)O)c1ccc(F)cc1 (stereo unspecified) | 14.5%
CC(=O)c1c(C)[nH]c(C(=O)OCC(=O)Nc2c(C)cccc2C)c1C | -7.2%
CCOC(=O)CSc1nnc(CNc2ccc(F)cc2)o1 | 7.59%
O=C1c2ccccc2C(=O)N1CCC#Cc1ccc2cc(C3(O)CCCCC3)oc(=O)c2c1 | -14.2%
O=c1cnnc(Nc2ccccc2)[nH]1 | -11.1%
O=Cc1c(Cl)cccc1Cl | -9.8%
CCNC(=S)N1CCN(CCN=CC2=C(O)CC(C)(C)CC2=O)CC1 | -4.83%
COc1ccc(-c2nnc(SCC(=O)c3ccc4c(c3)OCCO4)o2)cc1 | -4.45%
Cc1nc2ccccc2cc1OCc1ccc(F)cc1 | 54.1% (active)
CC1(C)CC[C@]2(C(=O)O)CC[C@]3(C)C(=CCC4[C@@]5(C)CC[C@H](O)C(C)(C)C5[C@H](O)C[C@]43C)[C@@H]2C1 (stereo partly specified) | -9.31%
Cc1cc(C)c2nc(SCC(=O)N(C)C3CCS(=O)(=O)C3)cc(C)c2c1 (stereo unspecified) | -7.05%
O=C(NCC1CCCO1)/C(=C/c1ccc(Cl)cc1)NC(=O)c1ccccc1 (stereo unspecified) | -2.9%
C=CCC1(CC=C)CCCN1C(=O)c1cc(COc2ccc(-n3cncn3)cc2)on1 | 66.2% (active)
CCOC(=O)C1=C(c2ccccc2)N=C2SCC(=O)N2C1c1ccc(O)c(OC)c1 (stereo unspecified) | -27.1%
COc1cccc(CNC(C)C(=O)Nc2ccc(S(=O)(=O)N3CCCC3)cc2)c1 (stereo unspecified) | -9.95%

Structure (SMILES) | inhibition
CC(C)Cc1cc(C(=O)NCCc2ccccc2)no1 | -2.04%
Cc1ccccc1S(=O)(=O)N1[C@@H](c2cccc(Cl)c2)C(C(=O)O)=CC[C@H]1c1ccc(Cl)cc1 | -5.28%
Cc1ccc(S(=O)(=O)N(CC(=O)N2CCc3ccccc3C2)c2cccc(Cl)c2)cc1 | -23.4%
CCOC(=O)N1CCN(C(=O)CSc2nc(=O)n3cccc(C)c3n2)CC1 | -15.5%
O=C(NCCN=C1NS(=O)(=O)c2ccccc21)c1ccc(S(=O)(=O)N2CCOCC2)cc1 | -2.4%
COc1cccc(CNc2nc(C(F)(F)F)nc3ccccc23)c1 | -21.9%
CCOC(=O)C1=CN(Cc2ccc(Br)cc2)S(=O)(=O)N(C)C1C (stereo unspecified) | -13.1%
CCOC(=O)C1CCN(CC(=O)Nc2ccc(OC)c(S(=O)(=O)N3CCCCC3)c2)CC1 | -13.3%
CCOC(=O)N1CCC(=NNC(N)=O)CC1 | -14.6%
O=C(Nc1ccc2c(c1)OCCO2)c1cnccn1 | -2.07%
O=C(CSc1ncn[nH]1)Nc1nsc(-c2ccccc2)n1 | 0.25%
Cc1ccc2c(c1)NC(=O)[C@@]1(C)[C@@H](c3ccccc3)[C@H]3COc4ccc(Cl)cc4[C@@H]3N1C2=O | -11.9%
Cc1cc2oc(=O)cc(-c3ccccc3)c2c(C)c1-c1ccc(OC(F)(F)F)cc1 | -24%
CN(CC(=O)Nc1cccc(F)c1)CC(=O)Nc1cccc([N+](=O)[O-])c1 | -2.05%
COc1ccc(S(=O)(=O)N2CCOCC2)cc1NC(=O)COc1ccccc1 | -8.66%
Cc1cc(C)cc(OCC(=O)NC(C)c2ccccc2)c1 (stereo unspecified) | -19.1%
Cc1ccc(O)c(NC(=S)NC(=O)COc2ccc(Br)cc2)c1 | 58.4% (active)
CC(=O)Nc1ccc(N2C(=O)C3C4CC(=O)C(c5ccccc54)C3C2=O)cc1 (stereo unspecified) | 9.03%
CC(c1ccccn1)N(C)C(=O)c1ccc2nc(Cc3cccc(Cl)c3)oc2c1 (stereo unspecified) | -18.4%
c1ccc(CN=C2Nc3ccccc3CS2)nc1 | -13.6%
O=C(NCCC(=O)N1O[C@@H]2C=C[C@H]1C2)OCC1c2ccccc2-c2ccccc21 | -10.5%
CCOC(=O)c1sc(NC(=O)CSc2nc(C)cc(C(F)(F)F)n2)c(C#N)c1C | 4.56%
CC1(C)C2CC[C@]3(C)C(CC=C4[C@@H]5C[C@@](C)(CO)CC[C@]5(C(=O)O)CC[C@]43C)[C@@]2(C)CC[C@@H]1O (stereo partly specified) | -1.46%

Structure (SMILES) | inhibition
Oc1cc(O)c2c(c1)OC(c1ccc(O)c(O)c1)C(O)C2 (stereo unspecified) | -0.43%
O=C(Nc1cccc(F)c1)N1C2CCC1CC(O)(c1cccnc1)C2 (stereo unspecified) | -8.22%
CC1(C)CC[C@@]2(C(=O)O)C(C1)C1=CCC3[C@@]4(C)CC[C@H](O)C(C)(C)C4CC[C@@]3(C)[C@]1(C)C[C@H]2O (stereo partly specified) | 93.2% (active)
CN(C)C(=O)CCc1ccc2c3c([nH]c2c1)[C@]1(C)[C@@H](C(=O)N2CCOCC2)C[C@H](CC(=O)NCCc2ccccn2)C(=O)N1CC3 | 1.44%
CC(C)(C)n1cnnc1Sc1ccc([N+](=O)[O-])cn1 | -10.8%
CC[C@]1(O)C[C@@H]2CN(CCc3c([nH]c4ccccc34)[C@@](C(=O)OC)(c3cc4c(cc3OC)N(C)[C@H]3[C@@](O)(C(=O)OC)[C@H](OC(C)=O)[C@]5(CC)C=CCN6CC[C@]43[C@@H]65)C2)C1 | -20.6%
CC(=O)N1c2ccc(S(=O)(=O)N3CCCC(C(=O)Nc4cccc(Cl)c4)C3)cc2CC1C (stereo unspecified) | -6.72%
CC1(NC(=O)CCS(=O)(=O)c2ccc(Cl)cc2)CCS(=O)(=O)C1 (stereo unspecified) | -11.8%
C=CCOc1cccc(C2C(C(=O)c3ccc(C)o3)=C(O)C(=O)N2c2nnc(C)s2)c1 (stereo unspecified) | 35.4% (active)
COc1ccc(C(=O)OCC(=O)c2cc(C)n(CC3CCCO3)c2C)cc1[N+](=O)[O-] (stereo unspecified) | -4.71%
COc1cc(NC(=O)CCNC(=O)Cn2ccc3ccccc3c2=O)cc(OC)c1OC | 0.46%
CCCCn1c(SCc2ncc(-c3ccccc3)o2)nc2cc(S(N)(=O)=O)ccc21 | 36.6% (active)
COc1ccc(N2CCN(c3ccc([N+](=O)[O-])cc3Cl)CC2)cc1 | 12%
CCn1nccc1C(=O)Nc1ccc(Cl)c(Cl)c1 | -8.3%
Fc1ccccc1COc1cccc2cccnc12 | -22.9%
CCCCCCCNC(=O)C1(CC2CC(c3cccc(Br)c3)=NO2)CCN(C(=O)c2cc(OCC)c(OCC)c(OCC)c2)CC1 (stereo unspecified) | -43.7%
C/C(=N\NC(=O)c1ccc(CSc2nc(C)cc(C)n2)cc1)C1CCCCC1 | -15.5%
CC(C)Cc1cc(C(=O)Nc2cc(Br)ccc2O)no1 | 43% (active)
Cc1cc(OCCCCOc2ccc(C#N)cc2)ccc1[N+](=O)[O-] | 44.9% (active)
CCC(C)NC(=O)C1c2ccccc2Oc2ccccc21 (stereo unspecified) | -11.6%
COc1cccc(CC(=O)Nc2nc(-c3ccc(OC)c(OC)c3)cs2)c1 | 50.6% (active)
CN(C)S(=O)(=O)N1CCN(c2ccc([N+](=O)[O-])cc2)CC1 | 29% (active)
